The source made the active and inactive calls. No cut-off for these calls is given here.
Experiments:
Rattus norvegicus [1] = species on record: Rattus norvegicus; experiment: Positive allosteric modulation of rat cortex AMPA receptor expressed in Xenopus laevis oocytes assessed as potentiation of (S)-AMPA-induced current amplitude at 10 uM by voltage clamp technique relative to (S)-AMPA; format: cell-based
Procedure, shortened: (§1)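 Two-electrode voltage clamp at room temperature on Xenopus laevis oocytes expressing rat cortex poly(A+) mRNA, using 10 μM (S)-AMPA. Oocytes were pre-screened with 100 μM S22286, applied 45 s before, 30 s during and 30 s after AMPA; those with under 130-fold potentiation were excluded. Read-outs were drug concentrations for 2-fold or 5-fold current increase, EC50, and maximal effect as % of the AMPA current; n ≥ 3.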

Rattus norvegicus [2] = species on record: Rattus norvegicus; experiment: Positive allosteric modulation of rat brain AMPA receptor assessed as potentiation of 2 fold of (S)-AMPA-induced current amplitude by FlipR method
Procedure, shortened: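 Primary neuron cultures from rat embryonic cortex were stimulated with 300 μM AMPA. Membrane depolarization was read with a fluorescent membrane-potential dye in an imaging plate reader. Reported value is the drug concentration doubling the AMPA-induced fluorescence; n = 3, mean ± SEM (some n = 2).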

Rattus norvegicus [3] = species on record: Rattus norvegicus; experiment: Positive allosteric modulation of AMPA receptor in rat hippocampal CA1 region assessed as potentiation of AMPA-induced excitatory postsynaptic field potential area in CA1 region at 10 uM relative to basal value; format: tissue-based; settings: Hippocampus
Procedure, shortened: (§2)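 Rat hippocampal slices were perfused with medium containing 1.2 mM Mg2+. EPSfPs were evoked in CA1 by Schaffer collateral stimulation, with compound at 10 μM. Area, amplitude and half-width were each normalized to the pre-application value (100%); n = 3.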

Rattus norvegicus [4] = species on record: Rattus norvegicus; experiment: Positive allosteric modulation of AMPA receptor in rat hippocampal CA1 region assessed as potentiation of AMPA-induced excitatory postsynaptic field potential half-width in CA1 region at 10 uM relative to basal value; format: tissue-based; settings: Hippocampus; procedure, shortened: as §2
Mus musculus [5] = experiment: Toxicity in mouse assessed as hypothermia at 30 mg/kg, po; format: organism-based; design: dose 30 mg/kg, route oral; settings: in vivo
Procedure, shortened: (§3)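 Irwin test in mice: a single oral dose of 30 mg/kg, five animals per compound. Behavioural and physiological changes were recorded, including body temperature at 30 min post-dose.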

Rattus norvegicus [6] = species on record: Rattus norvegicus; experiment: Positive allosteric modulation of rat cortex AMPA receptor expressed in Xenopus laevis oocytes assessed as concentration required to 2 fold potentiation of (S)-AMPA-induced current amplitude by voltage clamp technique; format: cell-based; procedure, shortened: as §1
Rattus norvegicus [7] = species on record: Rattus norvegicus; experiment: Positive allosteric modulation of AMPA receptor in rat hippocampal CA1 region assessed as potentiation of AMPA-induced excitatory postsynaptic field potential amplitude in CA1 region at 10 uM relative to basal value; format: tissue-based; settings: Hippocampus; procedure, shortened: as §2
Mus musculus [8] = experiment: Acute toxicity in mouse assessed as convulsion followed by apathy at 30 mg/kg, po; format: organism-based; design: dose 30 mg/kg, route oral; settings: in vivo
Procedure, shortened: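 Irwin screen for acute neurotoxicity in mice: single oral dose of 30 mg/kg, then behavioural and physiological state recorded (convulsions, apathy, body temperature). Five animals per compound.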

[9] = Positive allosteric modulation of rat cortex AMPA receptor expressed in Xenopus laevis oocytes assessed as potentiation of (S)-AMPA-induced current amplitude by voltage clamp technique; format: cell-based; procedure, shortened: as §1
Rattus norvegicus [10] = species on record: Rattus norvegicus; experiment: Positive allosteric modulation of rat cortex AMPA receptor expressed in Xenopus laevis oocytes assessed as concentration required to 5 fold potentiation of (S)-AMPA-induced current amplitude by voltage clamp technique; format: cell-based; procedure, shortened: as §1
Mus musculus [11] = experiment: Toxicity in mouse assessed as reduction in body temperature at 30 mg/kg, ip; format: organism-based; design: dose 30 mg/kg, route intraperitoneal; settings: in vivo
Rattus norvegicus [12] = experiment: Positive allosteric modulation of AMPA receptor in Wistar rat dentate gyrus assessed as increase in field excitatory postsynaptic potential amplitude at 30 mg/kg, ip after 1 hr; format: functional, organism-based; design: dose 30 mg/kg
Procedure, shortened: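 Anesthetized Wistar rats received 30 mg/kg ip. EPSfPs were recorded in the hippocampal dentate gyrus, with amplitude averaged over four stimuli. Values were normalized to the mean response during the 1 h baseline before injection (100%). One hour after injection, LTP was induced by tetanic stimulation and EPSfPs were followed for 3 h.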

Mus musculus [13] = experiment: Cognitive enhancing effect in CD-1 mouse assessed as recognition of familiar object at 0.3 to 1 mg/kg, po after 1 hr by object recognition test; format: functional, organism-based
Procedure, shortened: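 Three-session object recognition test in CD1 mice, with a 24 h interval between sessions. Dosing was oral, 1 h before each session. Read-out was a discrimination index: exploration time of the new object minus that of the familiar object in the last session. n = 13; one-way ANOVA versus control.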

Rattus norvegicus [14] = experiment: Positive allosteric modulation of AMPA receptor in Wistar rat dentate gyrus assessed as increase in tetanus-induced field excitatory postsynaptic potential amplitude at 30 mg/kg, ip administered 1 hr prior to tetanus challenge measured after 3 hrs relative to vehicle-treated control; format: functional, organism-based; design: dose 30 mg/kg
Procedure, shortened: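 Anaesthetised Wistar rats, 30 mg/kg ip. Field EPSPs recorded in hippocampal dentate gyrus, each amplitude the average of four stimuli. Values normalised to the mean of the 1 h baseline before injection, taken as 100%. LTP induced by tetanic stimulation 1 h after injection, then EPSPs followed for 3 h.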

Rattus norvegicus [15] = species on record: Rattus norvegicus; experiment: Positive allosteric modulation of AMPA receptor in Wistar rat hippocampus assessed as potentiation of (S)-AMPA-induced [3H]-NA release at 300 uM relative to (S)-AMPA
Procedure, shortened: (§4)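 Transverse hippocampal slices (300 μm) were loaded with [3H]noradrenaline ([…]) for 30 min at 37 °C, rinsed, then superfused with Krebs buffer, (S)-AMPA, or (S)-AMPA plus compound. Superfusate was collected in 5 min fractions and counted by scintillation. Fractional release was normalized to total radioactivity in all fractions plus tissue. Compound alone was compared with basal DMSO release, and co-application with (S)-AMPA alone (100%).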

Mus musculus [16] = experiment: Toxicity in mouse assessed as hypothermia at 30 mg/kg, po after 30 mins; format: organism-based; design: dose 30 mg/kg, route oral; settings: in vivo, 0.5 h; procedure, shortened: as §3
Rattus norvegicus [17] = species on record: Rattus norvegicus; experiment: Agonist activity at AMPA receptor in Wistar rat hippocampus assessed as [3H]-NA release at 300 uM relative to control; procedure, shortened: as §4

| Structure (SMILES) | Emax (Rattus norvegicus [1]) | Activity (Rattus norvegicus [2]) | Activity (Rattus norvegicus [6]) | further results |
| --- | --- | --- | --- | --- |
| O=S1(=O)NCN(CC(F)F)c2cc(Cl)sc21 | 2560% | 2.9 µM | 1.6 µM | Activity (Rattus norvegicus [3]): 22.7%; Activity (Rattus norvegicus [4]): 14.3%; Activity (Mus musculus [5]): 60%; Activity (Rattus norvegicus [7]): 15.3% |
| O=S1(=O)NCN(CCF)c2cc(Cl)sc21 | 5600% | 3.32 µM | 2 µM | Activity (Mus musculus [8]): Toxic; Activity (Rattus norvegicus [3]): 9.3%; Activity (Rattus norvegicus [7]): 33.7% |
| O=S1(=O)N=CN(CCF)c2c(Cl)sc(Cl)c21 | > 2330% | 20.3 µM | 26.5 µM | – |
| O=S1(=O)N=CN(CC(F)F)c2cc(Cl)sc21 | – | 100 µM | – | – |
| CCN1CNS(=O)(=O)c2sc(Cl)cc21 | 2270% | – | 3.6 µM | EC50 [9]: 9.2 µM; Activity (Rattus norvegicus [10]): 18.5 µM |
| O=S1(=O)N=CN(CCCF)c2cc(Cl)sc21 | 107% | 100 µM | > 300 µM | – |
| CN1C=NS(=O)(=O)c2sc(Cl)cc21 | – | > 100 µM | > 166 µM | – |
| CCN1C=NS(=O)(=O)c2c(Cl)sc(Cl)c21 | > 1000% | – | 42 µM | – |
| CCN1C=NS(=O)(=O)c2sc(Cl)cc21 | > 175% | > 100 µM | 172 µM | – |
| O=S1(=O)N=CN(CC(F)F)c2c(Cl)sc(Cl)c21 | – | > 100 µM | – | – |
| CN1CNS(=O)(=O)c2sc(Cl)cc21 | > 462% | – | 36 µM | – |
| CN1C=NS(=O)(=O)c2c(Cl)sc(Cl)c21 | > 413% | – | 81 µM | – |
| CC(C)N1C=NS(=O)(=O)c2sc(Cl)cc21 | > 277% | > 100 µM | > 100 µM | – |
| CCN1CNS(=O)(=O)c2c(Cl)sc(Cl)c21 | > 955% | > 55 µM | 71 µM | – |
| CCCN1CNS(=O)(=O)c2sc(Cl)cc21 | 2090% | 25.1 µM | 15 µM | – |
| CCCN1C=NS(=O)(=O)c2sc(Cl)cc21 | 2070% | > 100 µM | – | T (Mus musculus [11]): 4.6 °C |
| CC(C)N1CNS(=O)(=O)c2sc(Cl)cc21 | 217% | 9.55 µM | 4.2 µM | – |
| O=S1(=O)N=CNc2c(Cl)sc(Cl)c21 | – | – | > 100 µM | – |
| CCCN1C=NS(=O)(=O)c2c(Cl)sc(Cl)c21 | – | > 100 µM | – | – |
| O=S1(=O)N=CN(CCF)c2cc(Cl)sc21 | 204% | > 100 µM | > 300 µM | – |
| O=S1(=O)N=CN(CF)c2cc(Cl)sc21 | – | > 100 µM | – | – |
| CCN1C=NS(=O)(=O)c2cc(Cl)sc21 | – | > 100 µM | – | – |
| CCCN1CNS(=O)(=O)c2c(Cl)sc(Cl)c21 | > 126% | > 100 µM | > 300 µM | – |
| O=S1(=O)NCN(CC(F)F)c2c(Cl)sc(Cl)c21 | > 227% | > 100 µM | 235 µM | – |
| O=S1(=O)NCNc2c(Cl)sc(Cl)c21 | > 973% | > 100 µM | 72 µM | – |
| O=S1(=O)NCN(CCCF)c2cc(Cl)sc21 | > 3780% | > 45.7 µM | 12 µM | – |
| CCN1CNS(=O)(=O)c2cc(Cl)sc21 | 2830% | 10.4 µM | 4.4 µM | EC50 [9]: 11 µM; Activity (Rattus norvegicus [12]): Active; Activity (Rattus norvegicus [3]): 18.3%; Activity (Rattus norvegicus [4]): 11.7%; Activity (Mus musculus [13]): Active; Activity (Rattus norvegicus [14]): Active; Activity (Rattus norvegicus [15]): 281%; Activity (Mus musculus [16]): Non-toxic; Activity (Rattus norvegicus [10]): 24 µM; Activity (Rattus norvegicus [17]): 34%; Activity (Rattus norvegicus [7]): 3.7% |
| O=S1(=O)NCNc2cc(Cl)sc21 | 253% | > 100 µM | 216 µM | – |
| CN1CNS(=O)(=O)c2c(Cl)sc(Cl)c21 | 2920% | – | 5.4 µM | – |
| O=S1(=O)NCN(CCF)c2c(Cl)sc(Cl)c21 | > 485% | > 100 µM | 113 µM | – |

From ChEMBL document CHEMBL3085641, “Development of thiophenic analogues of benzothiadiazine dioxides as new powerful potentiators of 2-amino-3-(3-hydroxy-5-methylisoxazol-4-yl)propionic acid (AMPA) receptors” (J Med Chem, 2013)
